Data on 47 molecules can be found in ChEMBL document CHEMBL5214982, “Identification and Biochemical Characterization of Pyrrolidinediones as Novel Inhibitors of the Bacterial Enzyme MurA” (J Med Chem, 2022).

Each structure is given as a SMILES string. Calls of active or inactive are those of the source. The rule behind the calls is not given here.

For data set [1], the target named is UDP-N-acetylglucosamine 1-carboxyvinyltransferase (Escherichia coli K-12) (UniProt P0A749). Nature of the data set: Inhibition of wild type his tagged Escherichia coli K12 MurA at 20 uM using UDP-N-acetylglucosamine as substrate preincubated with substrate for 30 mins prior to compound addition for 15 mins followed by DTT and PEP addition and measured after 30 mins by malachite green based microplate reader analysis relative to control. The note with it: time 45.0 min.

Data set [2] deals with UDP-N-acetylglucosamine 1-carboxyvinyltransferase (Escherichia coli K-12, UniProt P0A749). Nature of the data set: Inhibition of wild type his tagged Escherichia coli K12 MurA using UDP-N-acetylglucosamine as substrate […] for 15 mins followed by DTT and PEP addition and measured after 30 mins by malachite green based microplate reader analysis.
The nature of data set [3]: Stability in human S9 fractions assessed as degradation at measured after 2 hrs by HPLC-MS analysis. The format is ADME, subcellular, Liver, S9 fraction. The note with it: read-out: Drug degradation.
Data set [4] in a line: Stability in human S9 fractions assessed as half life at by HPLC-MS analysis. The format is ADME, subcellular, Liver, S9 fraction.
Data set [5] has as its target UDP-N-acetylglucosamine 1-carboxyvinyltransferase (Escherichia coli K-12) (UniProt P0A749). Nature of the data set: Inhibition of wild type his tagged Escherichia coli K12 MurA at 0.2 uM using UDP-N-acetylglucosamine as substrate preincubated with substrate for 15 mins prior to compound addition for 15 mins followed by DTT and PEP addition by dilution assay. The procedure, abridged: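 His-tagged WT MurA (30 μg) preincubated with 400 μM UNAG for 15 min, then with inhibitor (10 μM) for another 15 min. Mixture diluted 1:50 into master mix of 150 μM UNAG, 150 μM PEP, 2 mM DTT and 25 mM Tris-HCl pH 7.5 (final), giving 0.2 μM inhibitor; incubated 37°C 30 min. Malachite green/molybdate stop, A625 after 5 min, minus no-enzyme blank; three independent experiments.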

The target is the same in data set [6]. Nature of the data set: Inhibition of wild type his tagged Escherichia coli K12 MurA at 2 uM using UDP-N-acetylglucosamine as substrate […] for 15 mins followed by DTT and PEP addition and measured after 30 mins by malachite green based microplate reader analysis relative to control. Conditions: time 45.0 min.
For data set [7], the system named is UDP-N-acetylglucosamine 1-carboxyvinyltransferase (Escherichia coli K-12), P0A749 [C115D]. Nature of the data set: Inhibition of […] his tagged Escherichia coli K12 MurA C115D mutant at 2 uM using UDP-N-acetylglucosamine as substrate in presence of DTT and PEP by microplate reader analysis relative to control. Conditions: time 45.0 min. The method in brief: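 His-tagged C115D MurA preincubated directly with compounds (no UNAG preincubation) 15 min rt; fosfomycin and test compound each 2 μM final, 2% DMSO. Master mix added: 150 μM UNAG, 150 μM PEP, 2 mM DTT, 25 mM Tris-HCl pH 7.5; 37 °C 30 min. Malachite green/molybdate stop, A625 after 5 min, no-enzyme background subtracted; three independent experiments.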

In data set [8] the test system is MRC5. Nature of the data set: Cytotoxicity against human MRC5 cells at upto 100 uM incubated for 24 hrs by MTT assay. The format is toxicity, cell-based. The note with it: mrc5, 24 h. The procedure, abridged:
(§1)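 MRC-5 (20,000/well) or HepG2 (25,000/well) seeded, treated next day for 24 h with eight concentrations up to 100 μM (DMSO solutions). Viability by MTT: medium replaced with 0.5 mg/ml MTT in DMEM, cells lysed in DMSO, absorbance at 560 nm. Three independent experiments.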

The test system of data set [9] is HepG2. Nature of the data set: Cytotoxicity against human HepG2 cells at upto 100 uM incubated for 24 hrs by MTT assay. The format is toxicity, cell-based. The note with it: hepg2, 24 h. The procedure, abridged: as §1
A short description of data set [10]: Stability in human plasma assessed as degradation at measured after 4 hrs by HPLC-MS analysis. The format is ADME, cell-free. Conditions: read-out: Drug degradation.
The nature of data set [11]: Stability in human plasma assessed as half life at by HPLC-MS analysis. The format is ADME, cell-free.

Chain of UDP-N-acetylglucosamine 1-carboxyvinyltransferase (Escherichia coli K-12) (P0A749 whole entry): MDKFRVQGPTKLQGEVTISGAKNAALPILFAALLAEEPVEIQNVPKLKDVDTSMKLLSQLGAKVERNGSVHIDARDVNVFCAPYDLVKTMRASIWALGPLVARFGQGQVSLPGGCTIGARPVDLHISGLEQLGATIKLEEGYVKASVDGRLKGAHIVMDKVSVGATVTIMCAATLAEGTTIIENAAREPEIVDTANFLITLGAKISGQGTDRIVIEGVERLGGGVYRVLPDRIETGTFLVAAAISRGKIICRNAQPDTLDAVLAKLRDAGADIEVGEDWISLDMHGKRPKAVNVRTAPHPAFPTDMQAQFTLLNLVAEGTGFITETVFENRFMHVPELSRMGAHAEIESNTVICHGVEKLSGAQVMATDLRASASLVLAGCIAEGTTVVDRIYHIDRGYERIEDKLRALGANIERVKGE
Chain of UDP-N-acetylglucosamine 1-carboxyvinyltransferase (P0A749 whole entry): as above
Chain of UDP-N-acetylglucosamine 1-carboxyvinyltransferase (Escherichia coli K-12), P0A749 [C115D] (P0A749 whole entry C115D): as the sequence (P0A749 whole entry) above, with C115D counted along it

As to `CCOC(=O)C1=C(O)C(=O)N(c2nc3ccc(C)cc3s2)C1c1ccccc1` (centres undefined), in data set [1], the inhibition stood at 26%.

With `CCOC(=O)C1=C(O)C(=O)N(c2nc3ccccc3s2)C1c1ccc(-c2ccccc2)cc1` (centres undefined), the inhibition in [1] amounted to 45%.

In the case of `CCOC(=O)C1=C(O)C(=O)N(c2nc3ccc(C)cc3s2)C1c1ccc2cc(O)ccc2c1` (centres undefined), the inhibition in data set [1] came out at 43%.

Turning to `CCOC(=O)C1=C(O)C(=O)N(c2nc3c(Cl)cccc3s2)C1c1ccc(-c2ccccc2)cc1` (centres undefined), the inhibition in [1] came to 73%. In data set [2], this molecule gave an IC50 of 7 µM.

With `CCOC(=O)C1=C(O)C(=O)N(c2nc3ccc(C)cc3s2)C1c1nc2ccccc2s1` (centres undefined), the inhibition in data set [1] is 12%.

`Cc1ccc2nc(N3C(=O)C(O)=C(C(=O)OCCO)C3c3ccc(-c4ccc(Cl)cc4)o3)sc2c1` (centres undefined): in data set [1], the inhibition turned out to be 43%.

In the case of `CCOC(=O)C1=C(O)C(=O)N(c2nc3ccc(C)cc3s2)C1c1ccc(-c2ccc(Cl)cc2)o1` (centres undefined), the inhibition in data set [1] was found to be 75%. In data set [2], this molecule had an IC50 of 9.9 µM.

`CCOC(=O)C1=C(O)C(=O)N(c2nc3cc(C)c(C)cc3s2)C1c1ccc(-c2ccccc2)cc1` (centres undefined): the inhibition in [1] is 85%. The molecule further returned an IC50 in data set [2] of 5.8 µM.

As for `CCOC(=O)C1=C(O)C(=O)N(c2nc3ccc(C)cc3s2)C1c1ccc(-c2ccccc2)o1` (centres undefined), the inhibition in data set [1] worked out at 37%.

On to `CCOC(=O)C1=C(O)C(=O)N(c2nc3ccc(C)cc3s2)C1c1ccccc1-c1cccs1` (centres undefined), for which, in data set [1], the inhibition was 50%. Besides, in [2], the IC50 worked out at 22 µM.

For `COC(=O)C1=C(O)C(=O)N(c2nc3ccc(C)cc3s2)C1c1ccc(-c2ccc(Cl)cc2)o1` (centres undefined), the inhibition in data set [1] was determined as 59%. For the same molecule, in [2], the IC50 is 16 µM.

In the case of `CC(C)(C)OC(=O)C1=C(O)C(=O)N(c2nc3ccc(Cl)cc3s2)C1c1ccccc1` (centres undefined), the inhibition in data set [1] was 38%.

For `CCOC(=O)C1=C(O)C(=O)N(c2nc3ccc(C)cc3s2)C1c1cccnc1` (centres undefined), the inhibition in data set [1] was 29%.

For the molecule `CCOC(=O)C1=C(O)C(=O)N(c2ccc(Cl)cc2)C1c1ccc(Cl)cc1` (centres undefined), in data set [1], the inhibition was 14%.

Take `CCOC(=O)C1=C(O)C(=O)N(c2nc3ccc(C)cc3s2)C1c1ccccc1-c1ccccc1` (centres undefined): in [1], the inhibition stood at 57%. In addition, the IC50 in [2] amounted to 17 µM.

Turning to `CCOC(=O)C1=C(O)C(=O)N(c2nc3ccc(C)cc3s2)C1c1ccco1` (centres undefined), the inhibition in [1] was found to be 21%.

On to `CCOC(=O)C1=C(O)C(=O)N(c2nc3ccccc3s2)C1c1ccccc1` (centres undefined), for which the inhibition in [1] is 0%.

Turning to `C[C@]12CC[C@H]3[C@@H](CCC4=CC(=O)CC[C@@]43C)[C@@H]1CC[C@@H]2O` [TESTOSTERONE], the metabolised at 2 h in [3] was determined as 89%. For the same molecule, the t1/2 in data set [4] is reported as 5.9 min.

Consider `C[C@@H]1O[C@@H]1P(=O)(O)O` [FOSFOMYCIN], for which the inhibition in data set [1] is 78%; in data set [6], 31%; in data set [7] it was -4%. Also, the IC50 in data set [2] is 5.3 µM. Further, the inhibition entry in data set [5] was “Active”.

For the molecule `CCOC(=O)C1=C(O)C(=O)N(c2nc3ccc(C(F)(F)F)cc3s2)C1c1ccc(-c2ccccc2)cc1` (centres undefined), the inhibition in [1] is 70%. The IC50 in data set [2] stood at 6.1 µM.

On to `CCOC(=O)C1=C(O)C(=O)N(c2nc3ccc(C)cc3s2)C1c1ccc(-c2ccc(Cl)nn2)cc1` (centres undefined), for which the inhibition in [1] was 36%.

`CCOC(=O)C1=C(O)C(=O)N(c2nc3ccc(C)cc3s2)C1c1ccc(-c2ccc(C(F)(F)F)cc2Cl)o1` (centres undefined): in [1], the inhibition worked out at 94%. The molecule further displayed an IC50 in data set [2] of 4.8 µM.

With `CCOC(=O)C1=C(O)C(=O)N(c2nc3ccc(Cl)cc3s2)C1c1ccc(Cl)cc1` (centres undefined), the inhibition in data set [1] is 34%.

`CCOC(=O)C1=C(O)C(=O)N(c2ccccc2)C1c1ccc(-c2ccccc2)cc1` (centres undefined): the inhibition in [1] was 13%.

As to `CCOC(=O)C1=C(O)C(=O)N(c2nc3ccc(C)cc3s2)C1c1cccs1` (centres undefined), the inhibition in data set [1] amounted to 14%.

For `CCOC(=O)C1=C(O)C(=O)N(c2nc3ccc(Oc4ccccc4)cc3s2)C1c1ccccc1` (centres undefined), the inhibition in data set [1] amounted to 53%. Moreover, in data set [2], the IC50 was found to be 17 µM.

Consider `CCOC(=O)C1=C(O)C(=O)N(c2nc3ccc(Br)cc3s2)C1c1ccc(-c2ccccc2)cc1` (centres undefined), for which the inhibition in data set [1] worked out at 52%. This molecule showed an IC50 in data set [2] of 21 µM.

Consider `CCOC(=O)C1=C(O)C(=O)N(c2nc3c(s2)CCCC3)C1c1ccccc1` (centres undefined), for which the inhibition in data set [1] was determined as 14%.

Regarding `CCOC(=O)C1=C(O)C(=O)N(c2nc3ccc(Cl)cc3s2)C1c1ccc(-c2ccccc2)cc1` (centres undefined), the inhibition in data set [1] turned out to be 78%. 5.1 µM corresponded to half-maximal inhibition in data set [2] (IC50). The Activity entry in [8] and in data set [9] was “Non-Toxic” throughout.

`CCOC(=O)C1=C(O)C(=O)N(c2ccc(-c3ccccc3)cc2)C1c1ccccc1` (centres undefined): the inhibition in [1] is 19%.

`CCOC(=O)C1=C(O)C(=O)N(c2nc3c(ccc4ccccc43)s2)C1c1ccccc1` (centres undefined): in data set [1], the inhibition came to 36%.

As to `CCOC(=O)C1=C(O)C(=O)N(c2nc3c(Cl)cccc3s2)C1c1ccccc1` (centres undefined), the inhibition in data set [1] came to 18%.

As for `CCOC(=O)C1=C(O)C(=O)N(c2nc3c(F)cc(F)cc3s2)C1c1ccc(-c2ccccc2)cc1` (centres undefined), in data set [1], the inhibition is 76%. Moreover, in data set [2], the IC50 worked out at 7.5 µM.

Regarding `Cc1ccc2nc(N3C(=O)C(O)=C(C(=O)OC(C)(C)C)C3c3ccccc3)sc2c1` (centres undefined), the inhibition in data set [1] was found to be 38%.

For `CCOC(=O)C1=C(O)C(=O)N(c2nc3ccc(C)cc3s2)C1c1cc(-c2ccccc2)cs1` (centres undefined), the inhibition in data set [1] came to 72%. The molecule also showed an IC50 in [2] of 9.9 µM.

With `CCOC(=O)C1=C(O)C(=O)N(c2nc3c(C)cccc3s2)C1c1ccccc1` (centres undefined), in [1], the inhibition stood at 0%.

As to `CCCCNc1ccc(C(=O)OCCN(C)C)cc1` [TETRACAINE], the metabolised at 4 h in data set [10] worked out at 100%. In addition, the t1/2 in data set [11] is 20 min.

With `CCOC(=O)C1=C(O)C(=O)N(c2nc3ccc(C)cc3s2)C1c1cccc2ccccc12` (centres undefined), the inhibition in [1] was determined as 54%. This molecule showed an IC50 in data set [2] of 15 µM.

For `CCOC(=O)C1=C(O)C(=O)N(c2nc3ccc(Cl)cc3s2)C1c1ccccc1` (centres undefined), the inhibition in data set [1] stood at 14%.

For `CCOC(=O)C1=C(O)C(=O)N(c2nc3ccc(C)cc3s2)C1c1ccc(O)cc1` (centres undefined), in data set [1], the inhibition is 23%.

For `CCOC(=O)C1=C(O)C(=O)N(c2nc3ccc(C)cc3s2)C1c1ccc2ccccc2c1` (centres undefined), the inhibition in [1] turned out to be 44%.

For `CCOC(=O)C1=C(O)C(=O)N(c2nc3ccc(C)cc3s2)C1c1ccc(OC)c2ccccc12` (centres undefined), in data set [1], the inhibition was determined as 74%. In data set [2], this molecule returned an IC50 of 9.5 µM.

For the molecule `CCOC(=O)C1=C(O)C(=O)N(c2nc3c(OC)cccc3s2)C1c1ccc(-c2ccccc2)cc1` (centres undefined), the inhibition in data set [1] turned out to be 31%. The IC50 in data set [2] is 25 µM.

In the case of `CCOC(=O)C1=C(O)C(=O)N(c2nc3ccc(C)cc3s2)C1c1ccc(-c2ccccc2)cc1` (centres undefined), the inhibition in [1] is 76%. This molecule also gave an IC50 in [2] of 8.5 µM.

`Cc1cccc2sc(N3C(=O)C(O)=C(C(=O)OC(C)(C)C)C3c3ccccc3)nc12` (centres undefined): in data set [1], the inhibition was found to be 67%. This molecule also came in with an IC50 in [2] of 11 µM.

`CCOC(=O)C1=C(O)C(=O)N(Cc2ccc(Cl)cc2)C1c1ccc(-c2ccccc2)cc1` (centres undefined): the inhibition in data set [1] worked out at 40%.

`CCOC(=O)C1=C(O)C(=O)N(c2nc3ccc(OC)cc3s2)C1c1ccc(-c2ccccc2)cc1` (centres undefined): in [1], the inhibition is 51%. The molecule further had an IC50 in [2] of 22 µM.

What is called inhibition is the relative decrease from the control value, in per cent. By IC50 is commonly meant the concentration needed to halve the response being measured.
